{"source": "paper PMC3776982", "about": "(British Journal of Cancer, 2013)", "system": "previously treated SCLC patients", "assay": "Adverse events", "assay_type": "in vivo, human", "method_in_brief": "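Toxicities graded by CTCAE v3.0 in adults with SCLC that had progressed after ≥2 prior chemotherapy regimens, including a platinum one. Paclitaxel 175 mg m−2 was given as a 3-h IV infusion every 3 weeks. Everolimus was given orally once daily (2.5, 5 or 10 mg) over 21-day courses. Patients were assessed weekly during cycle 1, then every 3 weeks.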", "key": {"[1]": {"conditions": "everolimus 2.5 mg daily (n=6), grade 3/4, + 3-weekly paclitaxel 175 mg m^−2"}, "[2]": {"conditions": "everolimus 5 mg daily (n=11), grade 1/2, + 3-weekly paclitaxel 175 mg m^−2"}, "[3]": {"conditions": "everolimus 5 mg daily (n=11), grade 3/4, + 3-weekly paclitaxel 175 mg m^−2"}, "[4]": {"conditions": "everolimus 10 mg daily (n=3), grade 1/2, + 3-weekly paclitaxel 175 mg m^−2"}, "[5]": {"conditions": "everolimus 10 mg daily (n=3), grade 3/4, + 3-weekly paclitaxel 175 mg m^−2"}}}
{"smiles": "CO[C@H]1C[C@@H]2CC[C@@H](C)[C@@](O)(O2)C(=O)C(=O)N2CCCC[C@H]2C(=O)O[C@H]([C@H](C)C[C@@H]2CC[C@@H](OCCO)[C@H](OC)C2)CC(=O)[C@H](C)/C=C(\\C)[C@@H](O)[C@@H](OC)C(=O)[C@H](C)C[C@H](C)/C=C/C=C/C=C/1C", "note": "[everolimus]", "values": [{"measurement": "Stomatitis (number of patients with adverse event)", "setting": "[1]", "value": 0}, {"measurement": "Thrombocytopenia (number of patients with adverse event)", "setting": "[1]", "value": 0}, {"measurement": "Vomiting (number of patients with adverse event)", "setting": "[1]", "value": 0}, {"measurement": "ALT increased (number of patients with adverse event)", "setting": "[2]", "value": 5}, {"measurement": "AST increased (number of patients with adverse event)", "setting": "[2]", "value": 4}, {"measurement": "Anaemia (number of patients with adverse event)", "setting": "[2]", "value": 10}, {"measurement": "Anorexia (number of patients with adverse event)", "setting": "[2]", "value": 3}, {"measurement": "Diarrhoea (number of patients with adverse event)", "setting": "[2]", "value": 2}, {"measurement": "Febrile neutropenia (number of patients with adverse event)", "setting": "[2]", "value": 0}, {"measurement": "Hyperglycemia (number of patients with adverse event)", "setting": "[2]", "value": 9}, {"measurement": "Hypertriglycemia (number of patients with adverse event)", "setting": "[2]", "value": 2}, {"measurement": "Itching (number of patients with adverse event)", "setting": "[2]", "value": 2}, {"measurement": "Leukopenia (number of patients with adverse event)", "setting": "[2]", "value": 4}, {"measurement": "Neuropathy (number of patients with adverse event)", "setting": "[2]", "value": 3}, {"measurement": "Neutropenia (number of patients with adverse event)", "setting": "[2]", "value": 3}, {"measurement": "Pain (number of patients with adverse event)", "setting": "[2]", "value": 6}, {"measurement": "Pneumonitis (number of patients with adverse event)", "setting": "[2]", "value": 1}, {"measurement": "Stomatitis (number of patients with adverse event)", "setting": "[2]", "value": 5}, {"measurement": "Thrombocytopenia (number of patients with adverse event)", "setting": "[2]", "value": 3}, {"measurement": "Vomiting (number of patients with adverse event)", "setting": "[2]", "value": 2}, {"measurement": "ALT increased (number of patients with adverse event)", "setting": "[3]", "value": 0}, {"measurement": "AST increased (number of patients with adverse event)", "setting": "[3]", "value": 0}, {"measurement": "Anaemia (number of patients with adverse event)", "setting": "[3]", "value": 1}, {"measurement": "Anorexia (number of patients with adverse event)", "setting": "[3]", "value": 0}, {"measurement": "Diarrhoea (number of patients with adverse event)", "setting": "[3]", "value": 0}, {"measurement": "Febrile neutropenia (number of patients with adverse event)", "setting": "[3]", "value": 1}, {"measurement": "Hyperglycemia (number of patients with adverse event)", "setting": "[3]", "value": 0}, {"measurement": "Hypertriglycemia (number of patients with adverse event)", "setting": "[3]", "value": 0}, {"measurement": "Itching (number of patients with adverse event)", "setting": "[3]", "value": 0}, {"measurement": "Leukopenia (number of patients with adverse event)", "setting": "[3]", "value": 4}, {"measurement": "Neuropathy (number of patients with adverse event)", "setting": "[3]", "value": 1}, {"measurement": "Neutropenia (number of patients with adverse event)", "setting": "[3]", "value": 6}, {"measurement": "Pain (number of patients with adverse event)", "setting": "[3]", "value": 0}, {"measurement": "Pneumonitis (number of patients with adverse event)", "setting": "[3]", "value": 0}, {"measurement": "Stomatitis (number of patients with adverse event)", "setting": "[3]", "value": 0}, {"measurement": "Thrombocytopenia (number of patients with adverse event)", "setting": "[3]", "value": 1}, {"measurement": "Vomiting (number of patients with adverse event)", "setting": "[3]", "value": 0}, {"measurement": "ALT increased (number of patients with adverse event)", "setting": "[4]", "value": 0}, {"measurement": "AST increased (number of patients with adverse event)", "setting": "[4]", "value": 1}, {"measurement": "Anaemia (number of patients with adverse event)", "setting": "[4]", "value": 3}, {"measurement": "Anorexia (number of patients with adverse event)", "setting": "[4]", "value": 1}, {"measurement": "Diarrhoea (number of patients with adverse event)", "setting": "[4]", "value": 1}, {"measurement": "Febrile neutropenia (number of patients with adverse event)", "setting": "[4]", "value": 0}, {"measurement": "Hyperglycemia (number of patients with adverse event)", "setting": "[4]", "value": 2}, {"measurement": "Hypertriglycemia (number of patients with adverse event)", "setting": "[4]", "value": 2}, {"measurement": "Itching (number of patients with adverse event)", "setting": "[4]", "value": 2}, {"measurement": "Leukopenia (number of patients with adverse event)", "setting": "[4]", "value": 2}, {"measurement": "Neuropathy (number of patients with adverse event)", "setting": "[4]", "value": 2}, {"measurement": "Neutropenia (number of patients with adverse event)", "setting": "[4]", "value": 1}, {"measurement": "Pain (number of patients with adverse event)", "setting": "[4]", "value": 2}, {"measurement": "Pneumonitis (number of patients with adverse event)", "setting": "[4]", "value": 0}, {"measurement": "Stomatitis (number of patients with adverse event)", "setting": "[4]", "value": 1}, {"measurement": "Thrombocytopenia (number of patients with adverse event)", "setting": "[4]", "value": 2}, {"measurement": "Vomiting (number of patients with adverse event)", "setting": "[4]", "value": 0}, {"measurement": "ALT increased (number of patients with adverse event)", "setting": "[5]", "value": 0}, {"measurement": "AST increased (number of patients with adverse event)", "setting": "[5]", "value": 0}, {"measurement": "Anaemia (number of patients with adverse event)", "setting": "[5]", "value": 0}, {"measurement": "Anorexia (number of patients with adverse event)", "setting": "[5]", "value": 0}, {"measurement": "Diarrhoea (number of patients with adverse event)", "setting": "[5]", "value": 0}, {"measurement": "Febrile neutropenia (number of patients with adverse event)", "setting": "[5]", "value": 0}, {"measurement": "Hyperglycemia (number of patients with adverse event)", "setting": "[5]", "value": 1}, {"measurement": "Hypertriglycemia (number of patients with adverse event)", "setting": "[5]", "value": 0}, {"measurement": "Itching (number of patients with adverse event)", "setting": "[5]", "value": 0}, {"measurement": "Leukopenia (number of patients with adverse event)", "setting": "[5]", "value": 0}, {"measurement": "Neuropathy (number of patients with adverse event)", "setting": "[5]", "value": 0}, {"measurement": "Neutropenia (number of patients with adverse event)", "setting": "[5]", "value": 2}, {"measurement": "Pain (number of patients with adverse event)", "setting": "[5]", "value": 0}, {"measurement": "Pneumonitis (number of patients with adverse event)", "setting": "[5]", "value": 0}, {"measurement": "Stomatitis (number of patients with adverse event)", "setting": "[5]", "value": 0}, {"measurement": "Thrombocytopenia (number of patients with adverse event)", "setting": "[5]", "value": 2}, {"measurement": "Vomiting (number of patients with adverse event)", "setting": "[5]", "value": 0}]}
